Experiments:
Format in all cases: functional
[1] = system: SN12C; assay: Growth inhibition of human SN12C cells at 10 uM after 48 hrs by coulter counter analysis; conditions: read-out: GI
How it was run: (§1)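 Single-dose NCI 60-line panel screen of test compounds. Cells grown in RPMI 1640 with 10% FBS. Compounds dissolved in DMSO, then diluted in phosphate buffer saline (final DMSO below 1%). Wells run in duplicate at 6 × 10⁴ cells/ml. Controls held PBS and DMSO at matching dilutions. Incubation 48 h at 37 °C under humidified 5% CO2. Cells diluted tenfold in saline and counted by Coulter counter. Percent growth inhibition taken from mean-graph of treated-cell growth.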

[2] = system: UO-31; assay: Growth inhibition of human UO31 cells at 10 uM after 48 hrs by coulter counter analysis; conditions: UO-31, 48 h, read-out: GI
How it was run: (§2)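 Single-dose screen in the NCI 60 cell line panel. Cells grown in RPMI 1640 with 10% FBS. Compounds dissolved in DMSO and diluted in phosphate buffered saline, final DMSO under 1%. Duplicate wells seeded from culture at 6 × 10⁴ cells/ml. Incubated 48 h at 37 °C, humidified, 5% CO2. Cells diluted tenfold in saline and Coulter-counted. Percent growth inhibition computed against PBS/DMSO controls.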

[3] = system: OVCAR-8; assay: Growth inhibition of human OVCAR8 cells at 10 uM after 48 hrs by coulter counter analysis; conditions: OVCAR-8, 48 h, read-out: GI; how it was run: as §1
[4] = system: U-251; assay: Growth inhibition of human U251 cells at 10 uM after 48 hrs by coulter counter analysis; conditions: U-251, 48 h, read-out: GI; how it was run: as §2
[5] = system: K562; assay: Growth inhibition of human K562 cells at 10 uM after 48 hrs by coulter counter analysis; conditions: K562, 48 h, read-out: GI; how it was run: as §1
[6] = system: OVCAR-3; assay: Growth inhibition of human OVCAR3 cells at 10 uM after 48 hrs by coulter counter analysis; conditions: OVCAR-3, 48 h, read-out: GI; how it was run: as §1
[7] = system: SNB-19; assay: Growth inhibition of human SNB19 cells at 10 uM after 48 hrs by coulter counter analysis; conditions: SNB-19, 48 h, read-out: GI; how it was run: as §1
[8] = system: BT-549; assay: Growth inhibition of human BT549 cells at 10 uM after 48 hrs by coulter counter analysis; conditions: BT-549, 48 h, read-out: GI; how it was run: as §1
[9] = system: HL-60(TB); assay: Growth inhibition of human HL-60(TB) cells at 10 uM after 48 hrs by coulter counter analysis; conditions: HL-60, 48 h, read-out: GI
How it was run: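 Cells grown in RPMI 1640 with 10% FBS. Compound was dissolved in DMSO and diluted in PBS (under 1% DMSO final), then added in duplicate wells to culture at 6 × 10⁴ cells/ml. PBS/DMSO vehicle controls were included. Incubated at 37 °C, humidified 5% CO₂, for 48 h. Cells were diluted 10-fold in saline and Coulter-counted. Single-dose NCI-60 screen, read as percent growth inhibition.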

[10] = system: HOP-92; assay: Growth inhibition of human HOP92 cells at 10 uM after 48 hrs by coulter counter analysis; conditions: HOP-92, 48 h, read-out: GI; how it was run: as §1
[11] = system: T47D; assay: Growth inhibition of human T47D cells at 10 uM after 48 hrs by coulter counter analysis; conditions: read-out: GI; how it was run: as §2
[12] = system: OVCAR-5; assay: Growth inhibition of human OVCAR5 cells at 10 uM after 48 hrs by coulter counter analysis; conditions: OVCAR-5, 48 h, read-out: GI; how it was run: as §1
[13] = system: TK-10; assay: Growth inhibition of human TK10 cells at 10 uM after 48 hrs by coulter counter analysis; conditions: TK-10, 48 h, read-out: GI; how it was run: as §2
[14] = system: UACC-257; assay: Growth inhibition of human UACC257 cells at 10 uM after 48 hrs by coulter counter analysis; conditions: UACC-257, 48 h, read-out: GI; how it was run: as §2
[15] = system: SF-295; assay: Growth inhibition of human SF295 cells at 10 uM after 48 hrs by coulter counter analysis; conditions: SF-295, 48 h, read-out: GI; how it was run: as §1
[16] = system: NCI-H23; assay: Growth inhibition of human NCI-H23 cells at 10 uM after 48 hrs by coulter counter analysis; conditions: NCI-H23, 48 h, read-out: GI; how it was run: as §1
[17] = system: UACC-62; assay: Growth inhibition of human UACC62 cells at 10 uM after 48 hrs by coulter counter analysis; conditions: UACC-62, 48 h, read-out: GI; how it was run: as §2
[18] = system: A498; assay: Growth inhibition of human A498 cells at 10 uM after 48 hrs by coulter counter analysis; conditions: A498, 48 h, read-out: GI; how it was run: as §1
[19] = system: SK-MEL-2; assay: Growth inhibition of human SK-MEL-2 cells at 10 uM after 48 hrs by coulter counter analysis; conditions: SK-MEL-2, 48 h, read-out: GI; how it was run: as §1
[20] = system: MDA-MB-468; assay: Growth inhibition of human MDA-MB-468 cells at 10 uM after 48 hrs by coulter counter analysis; conditions: MDA-MB-468, 48 h, read-out: GI; how it was run: as §1
[21] = system: EKVX; assay: Growth inhibition of human EKVX cells at 10 uM after 48 hrs by coulter counter analysis; conditions: read-out: GI; how it was run: as §1
[22] = system: Malme-3M; assay: Growth inhibition of human MALME-3M cells at 10 uM after 48 hrs by coulter counter analysis; conditions: read-out: GI; how it was run: as §1
[23] = system: SK-OV-3; assay: Growth inhibition of human SKOV3 cells at 10 uM after 48 hrs by coulter counter analysis; conditions: SK-OV-3, 48 h, read-out: GI; how it was run: as §1
[24] = system: HOP-62; assay: Growth inhibition of human HOP62 cells at 10 uM after 48 hrs by coulter counter analysis; conditions: HOP-62, 48 h, read-out: GI; how it was run: as §1

For `CCOC(=O)c1sc(NC(=O)C(C)N(CC)CC)nc1C` (stereo not given), the inhibition of growth at 10 µM [1] was less than 10%, the inhibition of growth at 10 µM [2] was less than 10% and the inhibition of growth at 10 µM [3] was less than 10%. The inhibition of growth at 10 µM [4] was less than 10%, the inhibition of growth at 10 µM [5] was less than 10% and the inhibition of growth at 10 µM [6] was less than 10%. For the same compound, the inhibition of growth at 10 µM [7] was less than 10%, the inhibition of growth at 10 µM [8] was less than 10% and the inhibition of growth at 10 µM [9] was less than 10%. It also gave an inhibition of growth at 10 µM [10] of less than 10%, an inhibition of growth at 10 µM [11] of less than 10% and an inhibition of growth at 10 µM [12] of less than 10%. The inhibition of growth at 10 µM [13] was less than 10%, the inhibition of growth at 10 µM [14] was less than 10% and the inhibition of growth at 10 µM [15] was less than 10%. For the same compound, the inhibition of growth at 10 µM [16] was less than 10%, the inhibition of growth at 10 µM [17] was less than 10% and the inhibition of growth at 10 µM [18] was less than 10%. For the same compound, the inhibition of growth at 10 µM [19] was less than 10%, the inhibition of growth at 10 µM [20] was less than 10% and the inhibition of growth at 10 µM [21] was less than 10%. For the same compound, the inhibition of growth at 10 µM [22] was less than 10%, the inhibition of growth at 10 µM [23] was less than 10% and the inhibition of growth at 10 µM [24] was less than 10%.
`Cc1csc(NC(=O)C(C)N2CCN(C)CC2)n1` (stereo not given) gave an inhibition of growth at 10 µM [1] of 11.5%, an inhibition of growth at 10 µM [2] of less than 10% and an inhibition of growth at 10 µM [3] of less than 10%. For the same compound, the inhibition of growth at 10 µM [4] was 23.5%, the inhibition of growth at 10 µM [5] was less than 10% and the inhibition of growth at 10 µM [6] was less than 10%. It also gave an inhibition of growth at 10 µM [7] of less than 10%, an inhibition of growth at 10 µM [8] of 13.3% and an inhibition of growth at 10 µM [9] of less than 10%. It also gave an inhibition of growth at 10 µM [10] of less than 10%, an inhibition of growth at 10 µM [11] of less than 10% and an inhibition of growth at 10 µM [12] of less than 10%. The inhibition of growth at 10 µM [13] was less than 10%, the inhibition of growth at 10 µM [14] was less than 10% and the inhibition of growth at 10 µM [15] was less than 10%. The inhibition of growth at 10 µM [16] was 19.8%, the inhibition of growth at 10 µM [17] was 24% and the inhibition of growth at 10 µM [18] was less than 10%. For the same compound, the inhibition of growth at 10 µM [19] was less than 10%, the inhibition of growth at 10 µM [20] was 11.1% and the inhibition of growth at 10 µM [21] was less than 10%. The inhibition of growth at 10 µM [22] was 17.6%, the inhibition of growth at 10 µM [23] was less than 10% and the inhibition of growth at 10 µM [24] was 10.9%.
`Cc1cnc(NC(=O)CCN2CCN(c3ccccc3)CC2)s1` gave an inhibition of growth at 10 µM [1] of less than 10%, an inhibition of growth at 10 µM [2] of 12.8% and an inhibition of growth at 10 µM [3] of less than 10%. The inhibition of growth at 10 µM [4] was less than 10%, the inhibition of growth at 10 µM [5] was less than 10% and the inhibition of growth at 10 µM [6] was less than 10%. For the same compound, the inhibition of growth at 10 µM [7] was less than 10%, the inhibition of growth at 10 µM [8] was less than 10% and the inhibition of growth at 10 µM [9] was less than 10%. It also gave an inhibition of growth at 10 µM [10] of less than 10%, an inhibition of growth at 10 µM [11] of less than 10% and an inhibition of growth at 10 µM [12] of less than 10%. It also gave an inhibition of growth at 10 µM [15] of less than 10%, an inhibition of growth at 10 µM [16] of less than 10% and an inhibition of growth at 10 µM [17] of less than 10%. The inhibition of growth at 10 µM [18] was less than 10%, the inhibition of growth at 10 µM [19] was less than 10% and the inhibition of growth at 10 µM [20] was less than 10%. It also gave an inhibition of growth at 10 µM [21] of 11.4%, an inhibition of growth at 10 µM [22] of less than 10% and an inhibition of growth at 10 µM [24] of less than 10%.
In the case of `O=C(CN1CCN(c2ccccc2)CC1)Nc1nc(-c2ccccc2)cs1`, the inhibition of growth at 10 µM [1] is reported as 17.3%, the inhibition of growth at 10 µM [2] is reported as 51.4% and the inhibition of growth at 10 µM [3] is reported as less than 10%. The inhibition of growth at 10 µM [4] was less than 10%, the inhibition of growth at 10 µM [5] was 20% and the inhibition of growth at 10 µM [6] was less than 10%. The inhibition of growth at 10 µM [7] was 10.1%, the inhibition of growth at 10 µM [8] was 11.3% and the inhibition of growth at 10 µM [9] was 22%. It also gave an inhibition of growth at 10 µM [10] of 25.6%, an inhibition of growth at 10 µM [11] of 29.7% and an inhibition of growth at 10 µM [12] of less than 10%. The inhibition of growth at 10 µM [15] was 15.9%, the inhibition of growth at 10 µM [16] was 18.6% and the inhibition of growth at 10 µM [17] was 36.6%. It also gave an inhibition of growth at 10 µM [18] of 44.1%, an inhibition of growth at 10 µM [19] of 11.6% and an inhibition of growth at 10 µM [20] of 30.4%. For the same compound, the inhibition of growth at 10 µM [21] was less than 10%, the inhibition of growth at 10 µM [22] was 23.4% and the inhibition of growth at 10 µM [24] was less than 10%.

From ChEMBL document CHEMBL2040727, “Substituted thiazoles VI. Synthesis and antitumor activity of new 2-acetamido- and 2 or 3-propanamido-thiazole analogs” (2012)
